Results on six compounds are retold here after ChEMBL document CHEMBL4190284, “Exploring the Sponge Consortium Plakortis symbiotica-Xestospongia deweerdtae as a Potential Source of Antimicrobial Compounds and Probing the Pharmacophore for Antituberculosis Activity of Smenothiazole A by Diverted Total Synthesis” (J Nat Prod, 2017).

Data set [1] relates to Mycobacterium tuberculosis. The data set is described as follows: Antitubercular activity against Mycobacterium tuberculosis H37Rv by broth microdilution Alamar blue assay. The format is functional. The gist of the method:
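Mtb H37Rv growth was measured by broth microdilution Alamar blue assay (MABA). Percentage inhibition at each concentration gave the MIC, defined as the lowest concentration preventing visible bacterial growth. Rifampicin served as positive control. Values are means of three experiments.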

Another data set concerns A2058. The data set is described as follows: Cytotoxicity against human A2058 cells assessed as reduction in cell viability. The format is functional, cell-based.
The test system of a further data set is Plasmodium falciparum. Briefly: Antiplasmodial activity against Plasmodium falciparum W2 assessed as parasite growth inhibition relative to control. The class given is functional.
The next data set has as its system Vero. Briefly: Cytotoxicity against African green monkey Vero cells assessed as reduction in cell viability. Particulars: Chlorocebus sabaeus. The format is cell-based.
A further data set concerns DU-145. The data set is described as follows: Cytotoxicity against human DU145 cells assessed as reduction in cell viability. The format is functional, cell-based.
For data set [2], the system named is Panel NCI-60 (60 carcinoma cell lines). The data set is described as follows: Cytotoxicity against human NCI60 cells assessed as cell growth at 10 uM relative to control. The format is cell-based. The gist of the method: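 Single-dose screen at 10 μM across the full NCI 60 cell line panel; read-out was percent cell growth.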

≈ marks a conversion by molar mass, not a printed value.

Turning to `CC1=C(O)[C@@](C)(CCCCCCCCCCCCc2ccc(O)cc2)OC1=O`, the MIC (usually the smallest concentration in the dilution series that meets the test's criterion for growth inhibition) in data set [1] was over 128 µg/mL.
Consider `CO[C@H]1/C=C/O[C@@]2(C)Oc3c(C)c(O)c4c(O)c(c(/C=N/N5CCN(C)CC5)c(O)c4c3C2=O)NC(=O)/C(C)=C\C=C\[C@H](C)[C@H](O)[C@@H](C)[C@@H](O)[C@@H](C)[C@H](OC(C)=O)[C@@H]1C` [RIFAMPIN], for which, in data set [1], inhibition of growth (MIC) required 0.1 µg/mL (≈ 0.122 µM).
The same measure, in the same setting: for `CC1=C(O)[C@@](C)(CCCCC[C@H](C)CCCCc2ccc(O)cc2)OC1=O` the value was over 128 µg/mL.
Regarding `C/C(=C\C/C(=C\Cl)Cc1ccccc1)C(=O)N[C@H](C(=O)N1CCC[C@H]1c1nccs1)C(C)C`, the IC50 (as a rule, the midpoint of a concentration-inhibition curve) in the data set with A2058 is 20 µM; in the data set with Vero it was over 128 µg/mL; with DU-145 it was 15 µM. The “growth inhibition (GI)” value with Plasmodium falciparum amounted to 55%. The compound also displayed a minimum inhibitory concentration (MIC) in data set [1] of 4.1 µg/mL (≈ 8.43 µM).
As for `C=C(C/C=C(\C)C(=O)N[C@H](C(=O)N1CCC[C@H]1c1nccs1)C(C)C)Cc1ccccc1`, in data set [2], the Activity is listed as over 90%. Also, the MIC in data set [1] is over 128 µg/mL.
Regarding `CC1=C(O)[C@@](C)(CCCCC[C@H](C)CCCCc2ccc(O)c(O)c2)OC1=O`, in data set [1], the MIC was over 128 µg/mL.
